The source made the active and inactive calls. No cut-off for these calls is given here.
Key:
[1] = tested on: K562; assay: Inhibition of NF-kappaB translocation from cytoplasm to nucleus in human imatinib-resistant K562 leukemia cells expressing p210Bcr/Ab assessed as disappearance of NF-kappaB p65/relA subunit nuclear level at 0.5 ug/ml after 24 hrs by Western blot analysis; assay type: functional, cell-based
Outline: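 Leukemia cells were exposed for 24 h (berbamine 8 µg/ml; derivatives 0.5 µg/ml). Nuclear levels of NF-κB p65/relA were analysed by immunoblot with lamin as the nuclear loading control, and total p65 was also assessed.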

[2] = tested on: K562; assay: Inhibition of NF-kappaB translocation from cytoplasm to nucleus in human imatinib-resistant K562 leukemia cells expressing p210Bcr/Ab assessed as disappearance of NF-kappaB p65/relA subunit nuclear level at 0.5 ug/ml after 24 hrs by Western blot analysis
[3] = tested on: K562; assay: Cytotoxicity against human imatinib-resistant K562 leukemia cells expressing p210Bcr/Abl and MDR1 at 48 hrs by MTT assay; assay type: functional, cell-based; details: K562, 48 h
Outline: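 Cells were cultured with 100 µg/ml streptomycin at 37 °C in a humidified 95% air/5% CO2 incubator. Viability was read by MTT after 48 h exposure and counts were taken by hemocytometer. IC50 is the mean of three independent determinations.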

[4] = tested on: K562; assay: Cell cycle arrest in human imatinib-resistant K562 leukemia cells expressing p210Bcr/Ab assessed as accumulation at S phase at 1 ug/ml after 48 hrs by flow cytometry; assay type: functional
Outline: (§1)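 K562-R cells (MDR1-expressing) were treated with 1.0 or 2.0 µg/ml for 48 h, then harvested, PBS-washed, fixed in ice-cold 70% ethanol at 4 °C overnight, and stained with 50 µg/ml propidium iodide. Flow cytometry gave the percentage of cells in G0/G1, S and G2/M, with the sub-G1 fraction scored as apoptotic.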

[5] = tested on: K562; assay: Cell cycle arrest in human imatinib-resistant K562 leukemia cells expressing p210Bcr/Ab assessed as accumulation at G0/G1 phase at 1 ug/ml after 48 hrs by flow cytometry; assay type: functional; outline: as §1
[6] = tested on: K562; assay: Induction of apoptosis in human imatinib-resistant K562 cells expressing p210Bcr/Abl at 1 ug/ml after 48 hrs by flow cytometry; assay type: functional; outline: as §1
[7] = tested on: K562; assay: Induction of apoptosis in human imatinib-resistant K562 leukemia cells expressing p210Bcr/Abl at 2 ug/ml after 48 hrs by flow cytometry; assay type: functional; outline: as §1
[8] = tested on: K562; assay: Cell cycle arrest in human imatinib-resistant K562 cells assessed as accumulation at G2/M phase at 2 ug/ml after 48 hrs by flow cytometry; assay type: functional; outline: as §1
[9] = tested on: K562; assay: Cell cycle arrest in human imatinib-resistant K562 leukemia cells expressing p210Bcr/Ab assessed as accumulation at S phase at 2 ug/ml after 48 hrs by flow cytometry; assay type: functional; outline: as §1
[10] = tested on: K562; assay: Cell cycle arrest in human imatinib-resistant K562 leukemia cells expressing p210Bcr/Ab assessed as accumulation at G0/G1 phase at 2 ug/ml after 48 hrs by flow cytometry; assay type: functional; outline: as §1
[11] = tested on: K562; assay: Cell cycle arrest in human imatinib-resistant K562 leukemia cells expressing p210Bcr/Ab assessed as accumulation at G2/M phase at 1 ug/ml after 48 hrs by flow cytometry; assay type: functional; outline: as §1

With COc1cc2c3cc1Oc1c(OC)c(OC)cc4c1[C@@H](Cc1ccc(OC(=O)c5cc(OC)c(OC)c(OC)c5)c(c1)Oc1ccc(cc1)C[C@@H]3N(C)CC2)N(C)CC4 the inhibition [1] was “Active”, the inhibition [2] was “Active” and the IC50 [3] was 690 nM.
Compound C=C(C)C(=O)Oc1ccc2cc1Oc1ccc(cc1)C[C@H]1c3cc(c(OC)cc3CCN1C)Oc1c(OC)c(OC)cc3c1[C@@H](C2)N(C)CC3 has an IC50 [3] of 3810 nM.
COc1cc2c3cc1Oc1c(OC)c(OC)cc4c1[C@@H](Cc1ccc(OC(=O)C(C)(C)C)c(c1)Oc1ccc(cc1)C[C@@H]3N(C)CC2)N(C)CC4 was tested, and the IC50 [3] was 1010 nM.
Compound COc1cc2c3cc1Oc1c(OC)c(OC)cc4c1[C@@H](Cc1ccc(OC(=O)c5ccco5)c(c1)Oc1ccc(cc1)C[C@@H]3N(C)CC2)N(C)CC4 has an IC50 [3] of 2780 nM.
COc1cc2c3cc1Oc1c(OC)c(OC)cc4c1[C@@H](Cc1ccc(OC(=O)CCl)c(c1)Oc1ccc(cc1)C[C@@H]3N(C)CC2)N(C)CC4 showed an IC50 [3] of 2700 nM.
With COc1cc2c3cc1Oc1c(OC)c(OC)cc4c1[C@@H](Cc1ccc(OC(=O)c5ccc(Br)cc5)c(c1)Oc1ccc(cc1)C[C@@H]3N(C)CC2)N(C)CC4 the IC50 [3] was 400 nM.
COc1cc2c3cc1Oc1c(OC)c(OC)cc4c1[C@@H](Cc1ccc(OCc5ccc(Cl)nc5)c(c1)Oc1ccc(cc1)C[C@@H]3N(C)CC2)N(C)CC4 gave an IC50 [3] of 400 nM.
COc1cc2c3cc1Oc1c(OC)c(OC)cc4c1[C@@H](Cc1ccc(OCc5cc(OC)c(OC)c(OC)c5)c(c1)Oc1ccc(cc1)C[C@@H]3N(C)CC2)N(C)CC4 was tested, and the IC50 [3] was 1530 nM.
COc1cc2c3cc1Oc1c(OC)c(OC)cc4c1[C@@H](Cc1ccc(OCc5ccc(Br)cc5)c(c1)Oc1ccc(cc1)C[C@@H]3N(C)CC2)N(C)CC4 showed an IC50 [3] of 710 nM.
In the case of COc1cc2c3cc1Oc1c(OC)c(OC)cc4c1[C@@H](Cc1ccc(OCc5ccccc5)c(c1)Oc1ccc(cc1)C[C@@H]3N(C)CC2)N(C)CC4, the IC50 [3] is reported as 800 nM.
With COc1cc2c3cc1Oc1c(OC)c(OC)cc4c1[C@@H](Cc1ccc(OC(C)=O)c(c1)Oc1ccc(cc1)C[C@@H]3N(C)CC2)N(C)CC4 the IC50 [3] was 6600 nM.
With COc1ccc(C(=O)Oc2ccc3cc2Oc2ccc(cc2)C[C@H]2c4cc(c(OC)cc4CCN2C)Oc2c(OC)c(OC)cc4c2[C@@H](C3)N(C)CC4)cc1 the inhibition [1] was “Active”, the inhibition [2] was “Active” and the IC50 [3] was 550 nM.
COc1cc2c3cc1Oc1c(OC)c(OC)cc4c1[C@@H](Cc1ccc(OC(=O)c5ccccc5C)c(c1)Oc1ccc(cc1)C[C@@H]3N(C)CC2)N(C)CC4 was tested, and the inhibition [1] was “Active”, the inhibition [2] was “Active” and the Activity [4] was 29.28%. It also gave an Activity [5] of 32.37%, an Activity [6] of 31.71% and an Activity [7] of 51.91%. It also gave an Activity [8] of 6.01%, an IC50 [3] of 690 nM and an Activity [9] of 22.89%. It also gave an Activity [10] of 20.04% and an Activity [11] of 7.3%.
In the case of CCOCCCCOc1ccc2cc1Oc1ccc(cc1)C[C@H]1c3cc(c(OC)cc3CCN1C)Oc1c(OC)c(OC)cc3c1[C@@H](C2)N(C)CC3, the IC50 [3] is reported as 4080 nM.
COc1cc2c3cc1Oc1c(OC)c(OC)cc4c1[C@@H](Cc1ccc(OC(=O)c5cc6ccccc6[nH]5)c(c1)Oc1ccc(cc1)C[C@@H]3N(C)CC2)N(C)CC4 showed an IC50 [3] of 460 nM.
COc1cc2c3cc1Oc1c(OC)c(OC)cc4c1[C@@H](Cc1ccc(OC(=O)c5cccc(C(F)(F)F)c5)c(c1)Oc1ccc(cc1)C[C@@H]3N(C)CC2)N(C)CC4 showed an IC50 [3] of 890 nM.
CCOc1ccc2cc1Oc1ccc(cc1)C[C@H]1c3cc(c(OC)cc3CCN1C)Oc1c(OC)c(OC)cc3c1[C@@H](C2)N(C)CC3 showed an IC50 [3] of 3140 nM.
COc1cc2c3cc1Oc1c(OC)c(OC)cc4c1[C@@H](Cc1ccc(OC(=O)c5cc([N+](=O)[O-])cc([N+](=O)[O-])c5)c(c1)Oc1ccc(cc1)C[C@@H]3N(C)CC2)N(C)CC4 gave an IC50 [3] of 3750 nM.
For COc1cc2c3cc1Oc1c(OC)c(OC)cc4c1[C@@H](Cc1ccc(OC(=O)c5cccc(F)c5)c(c1)Oc1ccc(cc1)C[C@@H]3N(C)CC2)N(C)CC4, the IC50 [3] was 1970 nM.
With COc1cc2c3cc1Oc1c(OC)c(OC)cc4c1[C@@H](Cc1ccc(OCCCBr)c(c1)Oc1ccc(cc1)C[C@@H]3N(C)CC2)N(C)CC4 the IC50 [3] was 1660 nM.
For COc1cc2c3cc1Oc1c(OC)c(OC)cc4c1[C@@H](Cc1ccc(OC(=O)c5cccc(CCl)c5)c(c1)Oc1ccc(cc1)C[C@@H]3N(C)CC2)N(C)CC4, the IC50 [3] was 500 nM.
COc1cc2c3cc1Oc1c(OC)c(OC)cc4c1[C@@H](Cc1ccc(OC(=O)Cc5ccccc5)c(c1)Oc1ccc(cc1)C[C@@H]3N(C)CC2)N(C)CC4 gave an IC50 [3] of 2230 nM.
COc1cc2c3cc1Oc1c(OC)c(OC)cc4c1[C@@H](Cc1ccc(O)c(c1)Oc1ccc(cc1)C[C@@H]3N(C)CC2)N(C)CC4 [BERBAMINE] was tested, and the inhibition [1] was “Active”, the inhibition [2] was “Active” and the IC50 [3] was 8930 nM.
COc1cc2c3cc1Oc1c(OC)c(OC)cc4c1[C@@H](Cc1ccc(OC(=O)c5ccccc5Br)c(c1)Oc1ccc(cc1)C[C@@H]3N(C)CC2)N(C)CC4 showed an IC50 [3] of 780 nM.
With COc1cc2c3cc1Oc1c(OC)c(OC)cc4c1[C@@H](Cc1ccc(OS(=O)(=O)c5ccccc5)c(c1)Oc1ccc(cc1)C[C@@H]3N(C)CC2)N(C)CC4 the IC50 [3] was 1990 nM.
COc1cc2c3cc1Oc1c(OC)c(OC)cc4c1[C@@H](Cc1ccc(OC(=O)c5ccc([N+](=O)[O-])cc5)c(c1)Oc1ccc(cc1)C[C@@H]3N(C)CC2)N(C)CC4 [E6 BERBAMINE] was tested, and the IC50 [3] was 2130 nM.
Work on COc1cc2c3cc1Oc1c(OC)c(OC)cc4c1[C@@H](Cc1ccc(OCc5ccc([N+](=O)[O-])cc5)c(c1)Oc1ccc(cc1)C[C@@H]3N(C)CC2)N(C)CC4 yielded an IC50 [3] of 360 nM.
For COc1cc2c3cc1Oc1c(OC)c(OC)cc4c1[C@@H](Cc1ccc(OC(=O)c5ccccc5)c(c1)Oc1ccc(cc1)C[C@@H]3N(C)CC2)N(C)CC4, the IC50 [3] was 2160 nM.
For COc1cc2c3cc1Oc1c(OC)c(OC)cc4c1[C@@H](Cc1ccc(OC(=O)c5ccc(Cl)cc5)c(c1)Oc1ccc(cc1)C[C@@H]3N(C)CC2)N(C)CC4, the inhibition [1] was “Active”, the inhibition [2] was “Active” and the IC50 [3] was 980 nM.
For COc1cc2c3cc1Oc1c(OC)c(OC)cc4c1[C@@H](Cc1ccc(OC(=O)Cc5cc(F)c(F)cc5F)c(c1)Oc1ccc(cc1)C[C@@H]3N(C)CC2)N(C)CC4, the IC50 [3] was 3020 nM.
Work on COc1cc2c3cc1Oc1c(OC)c(OC)cc4c1[C@@H](Cc1ccc(OS(C)(=O)=O)c(c1)Oc1ccc(cc1)C[C@@H]3N(C)CC2)N(C)CC4 yielded an IC50 [3] of 4740 nM.
Work on COc1cc2c3cc1Oc1c(OC)c(OC)cc4c1[C@@H](Cc1ccc(OC(=O)c5ccccc5Cl)c(c1)Oc1ccc(cc1)C[C@@H]3N(C)CC2)N(C)CC4 yielded an IC50 [3] of 600 nM.

Source: ChEMBL document CHEMBL1153000, “Berbamine derivatives: a novel class of compounds for anti-leukemia activity” (Eur J Med Chem, 2009)
